TPT1 inh: blocks Candida albicans tRNA 2'-phosphotransferase; 300,000 tested, 0.81% active; recombinant caTPT1, FP RNA substrate dephosphorylation; inhibition, % at 5 µM;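 active = inhibition above the mean of all tested compounds plus 3 SD, set per screening campaign, cut at about 24% in these data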
Rpn11 inh: Rpn11 (human) deubiquitinase inhibition | O00487 | human 26S proteasome, Ub4-pepOG fluorescence polarization; 20S core pre-blocked with epoxomicin | inhibition, % at 20 µM | 360,000 tested, 0.59% active | AID 588493;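 active = inhibition at 20 µM, scaled to each plate's controls, above about 33%, limit read from the data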
Target sequence (O00487 whole entry, looked up): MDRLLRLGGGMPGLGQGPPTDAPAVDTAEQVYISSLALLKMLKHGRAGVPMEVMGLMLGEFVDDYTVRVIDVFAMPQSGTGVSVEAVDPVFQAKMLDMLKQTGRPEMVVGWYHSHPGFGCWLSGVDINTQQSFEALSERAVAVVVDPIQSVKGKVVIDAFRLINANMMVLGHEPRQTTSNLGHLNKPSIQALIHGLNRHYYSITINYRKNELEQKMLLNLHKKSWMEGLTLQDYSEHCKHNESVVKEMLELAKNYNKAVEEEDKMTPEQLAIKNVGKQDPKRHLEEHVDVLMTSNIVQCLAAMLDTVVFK
HNF4A DNA FP: change in binding of human HNF4 alpha to DNA. P41235. activity change, % at 10 µM. HNF4a-FITC DNA binding, fluorescence polarization, 1 h. 360,000 tested, 0.3% active; in the data active = activity change above about 30%, passing the limit was not always enough
CSN deneddyl inh: blocks human CSN-mediated cullin deneddylation; AID 651999; Q92905; inhibition, % at 12.5 µM; Purified CSN, SCF-Nedd8-OG deneddylation, fluorescence polarization; 360,000 tested, 0.38% active;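 active = pattern-corrected inhibition above about 35%, with an unprinted fluorescence ratio check between 0.5 and 1.5, limit read from the data, passing the limit was not always enough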
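Assay system: purified human Csn5 enzyme expressed in HEK293T cells; Input: 0.24 nM Csn5 enzyme, final concentration; Reagent: 10 nM SCFSkp2-Nedd8OG; Compound dosing: 12.5 µM single point; Times: reaction 90 min, room temperature; Technique: fluorescence polarization readout.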
Rin1 Abl inh: human Rin1-Abl interaction inhibition | inhibition, % at 7.35 µM | AID 588664 | TR-FRET Rin1/Abl binding, biochemical | 360,000 tested, 0.4% active; in the data active = inhibition above about 5%, passing the limit was not always enough
Neddyl block: cullin neddylation inhibition; P61081+Q13564; TR-FRET cullin neddylation, biochemical; inhibition, % at 25 µM; 360,000 tested, 0.58% active; in the data active = inhibition above about 36%
Neddyl conf: confirmation of human cullin neddylation inhibitors; shares compounds with Neddyl block; TR-FRET cullin neddylation biochemical assay; calls only at 25 µM; 1,800 tested, 13% active; AID 652217; in the data active = inhibition above about 40%;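 note: neddylation substrate is the cullin 1 ring ligase complex with SKP2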
Of the large screens only hits and unclear results are named; the others gave an inactive call (follow-up assays come after a bar, where shown). Most compounds without a hit are left out; they make up all but 2.4% or so of the library.

COc1ccc(-c2csc(NC(=O)c3cc(-c4cccs4)nc4ccccc34)n2)c(OC)c1	Neddyl block 44 | Neddyl conf inactive
Cc1ccc(C(=O)/C=C/c2c[nH]c3ccccc23)cc1	none
O=C(CCN1C(=O)S/C(=C/c2ccc(F)cc2)C1=O)Nc1ccc(O)c(C(=O)O)c1	Neddyl block 44 | Neddyl conf inactive
CCOc1ccc(CCNS(=O)(=O)c2cnc[nH]2)cc1OCC	none
O=C(O)c1ccc2c(=O)n3c(nc2c1)/C(=C/c1ccc(Cl)cc1Cl)CC3	none (not shown: Neddyl block)
COc1ccc(-c2cc(C(=O)Nc3ccc(OC)c(OC)c3)no2)cc1	Neddyl block 40 | Neddyl conf inactive
c1nc2sc3c(c2c2nnnn12)CCCC3	none
S=C(Nc1ccc2nc(-c3ccccn3)c(-c3ccccn3)nc2c1)N1CCOCC1	Neddyl block 47 | Neddyl conf inactive
c1ccc(CSC2=NNC(c3ccccn3)S2)cc1 (stereo not drawn)	Neddyl block 38.4
Cc1ccc2c(c1)COc1c3ccc(C(=O)NC(C)C)cc3nn1-2	Neddyl block 51 | Neddyl conf active
O=C(N/N=C/c1cccnc1)c1cccc(N2CCCC2=O)c1	none
O=C(COc1ccccc1)N[C@@H]1c2ccccc2CC[C@@H]1OCc1ccccc1	none (no result: TPT1 inh)
CCOC(=O)C1CCN(C(c2cc3ccc(C)c(C)c3[nH]c2=O)c2nnnn2C2CCCCC2)CC1 (stereo not drawn)	Rpn11 inh 31
CCCCCNC(=O)C(c1ccncc1)n1c(=O)c(-c2ccccc2)nc2ccccc21 (stereo not drawn)	Neddyl block 45.3 (no result: TPT1 inh, Rpn11 inh, Rin1 Abl inh) | Neddyl conf inactive
CN(C)CCN(Cc1cc2cc3c(cc2[nH]c1=O)OCO3)C(=S)NCC1CCCO1 (stereo not drawn)	Neddyl block 41.2 | Neddyl conf inactive
CCN(CC)CCN(C(=O)c1cc2c(ccc3ccccc32)oc1=O)c1nc2cc3c(cc2s1)OCCO3	Neddyl block 56.4 | Neddyl conf inactive
Cc1ccc(N=C2NC(=O)/C(=C\c3ccco3)S2)cc1	none
COc1ccc(OC)c(C(O)c2ncc(-c3cccc4ccccc34)[nH]2)c1 (stereo not drawn)	none (no result: TPT1 inh)
N#Cc1cccnc1N1CCN(C(=O)c2ccco2)CC1	Neddyl block 48.9 | Neddyl conf inactive
COc1ccc(NC(=O)c2ccc3c(c2)NC(=O)CS3)cc1	none (no result: TPT1 inh)
O=C1CC2(CCCCC2)Oc2ccc(Cl)cc21	Neddyl block 28.0 | Neddyl conf inactive
Nc1ncnc2c1ncn2[C@@H]1O[C@H](COP(=O)(O)O)[C@@H](O)[C@H]1O	Neddyl block 49 | Neddyl conf active
Cc1cccc(OCC(=O)Nc2ccc3c4c(cccc24)CC3)c1C	none
CCOc1ccc(C2C(C#N)=C(N)Oc3nc[nH]c(=O)c32)cc1 (stereo not drawn)	none
Cc1sc2ncnc(N/N=C/c3ccc(O)cc3)c2c1C	none
Cc1cc(-c2nn(-c3ccccc3)cc2/C=C2\SC(N)=NC2=O)ccc1OC(C)C	Neddyl block 47.7 | Neddyl conf inactive
COc1cccc(CNC(=S)Nc2ccc3c(c2)c(=O)n(C)n3C)c1	none (not shown: TPT1 inh, Neddyl block)
O=S(=O)(/N=C(/Nc1ccc(F)c(F)c1F)c1ccccc1)c1ccccc1	none
CN(C)c1ccc(C(=N)Cc2ccc3ccccc3n2)cc1	CSN deneddyl inh 44 (no result: TPT1 inh)
O=C(NC(Cc1cn(Cc2ccccc2)cn1)C(=O)O)OCC1c2ccccc2-c2ccccc21 (stereo not drawn)	none (no result: TPT1 inh)
CCOC(=O)c1cc(-c2ccccc2)nc2ccc(C)cc12	Neddyl block 40.5
CC(=O)OCC1OC(n2c(S)c(C#N)c(-c3ccccc3)c(C#N)c2=O)C(OC(C)=O)C(OC(C)=O)C1OC(C)=O (stereo not drawn)	none (no result: TPT1 inh)
COc1ccc(C(=O)NC(NC(=O)c2ccc(OC)c(OC)c2)c2ccccc2F)cc1OC	HNF4A DNA FP 44.7
NC(=O)c1cc2ccc(O)cc2oc1=Nc1ccccc1	Neddyl block 53.6 (no result: TPT1 inh) | Neddyl conf inactive
Cc1ccc(NC(=O)N/C=C/c2ccco2)c(C)c1	none

High-throughput results from PubChem.
